NALP1 yeast inh – NALP1 inflammasome inhibitors in reconstituted yeast, colorimetric, S. cerevisiae, triplicate retest; hit rate 0.61% among 280,000; S. cerevisiae NALP1/ASC/caspase-1 growth, X-gal OD620, 72 h; inhibition, % at 10 µM; in the data active = inhibition mostly above about 24%, no sharp cut-off; inactive = mostly below about 32%
Arr AP2 block – inhibitors of beta-arrestin/AP2 binding, primary screen, biochemical, GPCR trafficking, flow cytometry | inhibition, % at 10 µM | beta-arrestin 1 C-terminal peptide binding to AP2 beta2-adaptin appendage (human) | AID 504490, 2011 | FITC-arrestin peptide / GST-AP2 beads; AP2 beta2 appendage carries R879A mutation | hit rate 0.31% among 340,000;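 active = inhibition above a set limit, near 3 SD of compounds lacking own fluorescence, cut at about 54% in these data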;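 note: plate controls were DMSO wells for no effect and 5 µM unlabelled arrestin peptide for full effect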
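Material – AP2 appendage R879A on GSH beads · Buffer or medium – PBS with 0.05% Tween 20 and 0.1% BSA · Probe or stimulus – fluorescein-tagged arrestin peptide at 50 nM final · Incubation – compound with beads 12 min RT, then probe 1 h RT · Detection – high-throughput flow cytometry of beads, ex 488, em 535 nm · Evaluation – percent response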
ALR inh – inhibitors of human ALR sulfhydryl oxidase, primary screen, biochemical, H2O2 detection, HRP-luminol luminescence, single point; FAD-linked sulfhydryl oxidase ALR (Homo sapiens), P55789; purified ALR, DTT oxidation; inhibition, % (no concentration beside the values); hit rate 3.8% among 290,000; AID 485317, 2010;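 active = mean replicate inhibition above about 79%, with every replicate also reaching it, limit read from the data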
NLRP3 yeast inh – NALP3 inflammasome inhibitors in reconstituted yeast, primary screen, luminescence, uHTS; Yeast reconstituted NLRP3/ASC/caspase-1, beta-gal luminescence, 24 h; inhibition, % at 10 µM; hit rate 0.39% among 330,000; AID 2825, 2010;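 active = inhibition of 50% or more; inactive = inhibition below 50%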;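 note: plate controls were induced DMSO wells for no effect and uninduced yeast grown without galactose for full effect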
Pemphigus Ab inh – inhibitors of pemphigus antibody binding to DSG3, primary screen, biochemical, bead-based, flow cytometry, scFv-GFP; Desmoglein-3 (Homo sapiens), P32926; binding (percent of control), % at 10 µM; DSG3-coupled beads, scFv-anti-DSG3-GFP binding; hits give low values; hit rate 0.48% among 310,000;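 active = binding more than 3 SD below its plate's average and above zero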;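 note: hits lower antibody fragment binding to DSG3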
PolyA inhibitor – polyadenylation inhibitors in yeast reporter cells, primary screen, luminescence, S. cerevisiae. hit rate 0.02% among 300,000. activity score, % at 12 µM. S. cerevisiae SKY197-pL101 polyadenylation reporter, beta-gal luminescence; efflux-impaired pdr1/pdr3 knockout yeast; score 100 = 6 SD above DMSO;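 active = lowest replicate activity score at least 50, where 100 means six control SD above control mean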;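 note: yeast exposed to compound for 9 h at 30 °C; higher score means more reporter readthrough which indicates perturbed polyadenylation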
* marks the source's active call; other numbers are inactive results; ? = inconclusive; nt = not tested or not shown. A selection: hits, their analogues and other compounds. The true share with any hit is near 4.6%.

SMILES	NALP1 yeast inh	Arr AP2 block	ALR inh	NLRP3 yeast inh	Pemphigus Ab inh	PolyA inhibitor
O=C(O)CCC(=O)Nc1ccc(N2CCCCCC2)cc1	22.7	7.9	98.9*	18.5	97.5	1.8
COc1ccc(NC(=O)CSc2nc(O)cc(=O)[nH]2)c(OC)c1	nt	18.4	98.9*	1.8	95.5	16.6
O=C(COC(=O)COc1ccc2ccccc2c1)NCC(F)(F)F	-19.3	10.3	-9.0	14.2	119.0	15.8
C/C=C\C=C/C(=O)Nc1cccc(C2=NOC3(C2)C[C@@H](C(N)=O)N(C(=O)C2(C)CC2)C3)c1 (some centres not stated)	nt	32.8	-2.4	-8.6	90.8*	7.1
CCc1ccc(/C(C)=N\Nc2ccc([N+](=O)[O-])cc2)cc1	-0.2	16.2	1.2	26.8	?	-24.2
Cc1ccc(C(=O)CCNc2ccccc2)o1	5.4	24.1	97.5*	16.3	98.2	8.9
Cc1ccccc1C(=O)NNC(=O)C1CC(=O)N(c2ccc3c(c2)OCCO3)C1 (configuration not stated)	nt	1.3	0.3	-20.8	nt	nt
COc1cc(/C=N/Nc2nc3ccccc3[nH]c2=O)ccc1O	-31.7	31.2	99.1*	-4.4	83.7	13.2
COc1cc(/C=N/N2CCN(c3ccccc3OC)CC2)ccc1O	17.4	25.5	98.9*	-52.5	nt	2.6
CC(Cc1ccc(O)c(O)c1)C(C)Cc1ccc(O)c(O)c1 (configuration not stated)	nt	nt	99.0*	21.2	nt	-5.0
CCOC(=O)Nc1ccc2c(c1)ncn2C1CCCCC1	-4.8	1.5	83.6*	-2.9	103.6	-21.1
Cc1cccc(NC(=O)C(C)Sc2nc3nc(C)cc(C)n3n2)c1 (configuration not stated)	nt	-13.1	-3.4	16.3	94.3	nt
O=C(NC(=S)NNC(=O)c1ccco1)c1ccc(F)cc1	-13.4	-10.8	?	19.0	102.9	-21.1
COC(=O)c1cc(NC(=S)Nc2cc(Cl)cc(Cl)c2)cc(C(=O)OC)c1	9.3	7.8	1.5	3.0	113.4	-13.0
CN[C@@H](C)C(=O)NC[C@H]1O[C@@H](n2cnc3c(N)ncnc32)[C@H](O)[C@@H]1O	nt	-6.1	nt	nt	100.6	nt
Cc1ncc(CO)c(CNc2ccc(-c3nc4ccccc4[nH]3)cc2)c1O	28.5	30.7	98.3*	17.7	111.8	-10.1
COc1ccc(C(=O)N/N=C/c2ccc(N3CCOCC3)o2)cc1OC	11.4	6.7	nt	-1.8	86.2	4.3
CCOc1ccccc1N1CCN(S(=O)(=O)c2ccc(F)c(F)c2)CC1	40.0*	6.0	-7.3	37.3	103.9	-8.2
COc1cc(C(=O)Sc2ccc(C)cc2)cc(OC)c1OC	16.2	-5.8	54.3	-6.8	107.8	4.3
COc1ccc(N2C(=NC(=O)C(C)Oc3ccccc3)SC3CS(=O)(=O)CC32)cc1 (configuration not stated)	24.8	8.0	-2.1	-7.6	nt	-8.3
CCCCCCN1CC(O)=C(c2nc3ccccc3[nH]2)C1=N	9.5	11.4	5.4	27.9	105.7	-2.0
Cc1ccc(-c2nc(CSCC(=O)NCc3cccnc3)c(C)o2)cc1	-9.7	-3.4	98.6*	-12.8	98.2	-12.8
CCCCOC(=O)Sc1nc2ccccc2o1	9.2	29.3	92.6*	21.8	nt	?
CCc1c(C)nc2ncnn2c1Nc1ccc(C#N)c(Cl)c1	30.1*	-0.6	5.1	1.9	107.6	-3.6
Oc1ccc(C2=CSC3=NCCN23)cc1O	-4.1	-0.5	99.6*	12.3	93.9	9.4
SMILES	NALP1 yeast inh	Arr AP2 block	ALR inh	NLRP3 yeast inh	Pemphigus Ab inh	PolyA inhibitor
CCN1CCN(C(=O)c2ccc3c(Cl)c4c(nc3c2)CCCC4)CC1	9.0	5.8	97.9*	16.1	nt	21.0
Cc1ccc(C)c(NC(=O)CSc2sc3c(O)cc(=O)[nH]c3c2C#N)c1	25.7	5.1	?	7.1	96.8	4.2
Cc1cccc(-c2nc(CS(=O)CC(=O)NC3CCCC3)c(C)o2)c1 (configuration not stated)	0.3	0.5	nt	nt	103.6	nt
Cc1ccc2c(c1)c1ccc3c(c1n2C)C(=O)C=CC3=O	nt	47.8	nt	37.0	84.5	nt
C[C@@H]1CN([C@H](C)CO)C(=O)c2c(c3ccccc3n2C)-c2ccccc2CO[C@@H]1CN(C)S(=O)(=O)c1cccs1	nt	nt	nt	nt	103.5	nt
Cc1ccc(/C=C/C(=O)Nc2sc3c(c2C#N)CCCC3)o1	20.8	-2.7	93.3*	1.0	94.1	-10.0
O=C(c1cccs1)N1CCN=C1SCc1ccc(Cl)cc1	-20.6	14.5	?	-2.4	100.1	-10.3
CC(C)NC(=O)N1c2ccccc2Sc2ccccc21	-6.1	2.2	73.0	18.0	93.6	10.3
Cc1ccc(-c2csc(N)n2)s1	-15.1	7.6	98.5*	20.2	103.6	-1.1
CCOC(=O)C1=CN(Cc2ccco2)S(=O)(=O)N(C)C1CC (configuration not stated)	nt	-1.6	nt	nt	102.4	nt
Cc1ccc(C(=O)NCC(C)NC(=O)c2ccc(C)c([N+](=O)[O-])c2)cc1[N+](=O)[O-] (configuration not stated)	nt	1.7	-4.4	7.3	106.3	8.0
O=C(CN1C(=O)NC2(CCCC2)C1=O)NNC(=O)c1ccc(F)cc1	nt	38.5	0.4	0.5	103.8	7.5
CN1CCN(NC(=O)c2ccc(S(=O)(=O)N3CC4(C)CC3CC(C)(C)C4)cc2)CC1 (configuration not stated)	10.8	-2.9	42.7	6.4	102.7	2.1
O=C(c1ccsc1)N1CCCC(Nc2ccc(F)c(F)c2)C1 (configuration not stated)	12.6	-1.7	57.4	-5.3	101.7	-0.7
CC(C)(C)c1ccc(OCCNCc2ccccc2)cc1	27.4	-11.6	nt	49.6	114.7	-14.4
Cc1ccc(S(=O)(=O)N2CCCCC2)cc1NC(=O)CNC(C)c1ccc(Cl)c(Cl)c1 (configuration not stated)	nt	12.7	nt	18.1	95.0	nt
CC1=CC(C)(C(Cl)(Cl)Cl)C(C)=CC1=NO (configuration not stated)	nt	nt	nt	nt	105.3	nt
COc1ccc(CCNC(=O)c2ccc(OCC(=O)N3CCOCC3)c(OC)c2)cc1OC	29.9*	39.4	-0.2	6.3	nt	-10.7
O=C(N/N=C\c1cccc(Cl)c1)c1ccc(Cn2cccn2)o1	18.0	-9.0	87.5*	18.9	128.4	16.9
CC(C)CCNc1ncnc2c1nnn2Cc1ccccc1Cl	2.1	3.5	-5.0	19.3	83.9*	13.6
CCOc1cc2[nH]c(=S)n(CC3CCCO3)c(=O)c2cc1OCC (configuration not stated)	nt	-3.2	95.2*	-3.8	96.1	-15.0
